Source: PubChem BioAssay
UHRF1 binding: blocks human UHRF1 binding to methylated DNA | Q96T88 | UHRF1 binding to methylated oligo, TR-FRET | inhibition, % at 4.4 µM | hit rate 0.75% among 370,000 | AID 687016; in the data active = inhibition above about 21%;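 note: UHRF1 SRA domain binding a hemimethylated CpG hairpin DNA probe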
DSG3 Ab inh: human desmoglein-3 autoantibody binding inhibition; hit rate 0.48% among 310,000; P32926; DSG3-coupled beads, scFv-anti-DSG3-GFP binding, flow cytometry; stronger effect = lower value; binding (percent of control), % at 10 µM;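 active = binding more than 3 SD below its plate's average and above zero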;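 note: hits lower antibody fragment binding to DSG3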
SUMO1 PPI mod: modulators of human SUMO1-mediated protein-protein interactions; P63165; SUMO1 binding to a labelled peptide, TR-FRET, 1 h; inhibition, % at 20 µM; hit rate 0.33% among 360,000; AID 602429
Target sequence (P63165 whole entry, looked up): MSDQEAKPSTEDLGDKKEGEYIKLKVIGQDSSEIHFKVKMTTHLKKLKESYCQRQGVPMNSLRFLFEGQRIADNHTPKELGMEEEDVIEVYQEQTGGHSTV
DNMT1 inh: blocks human DNA methyltransferase DNMT1; P26358; hit rate 0.83% among 360,000; inhibition (reported as % activation of signal), % at 10 µM; DNMT1 molecular beacon, Hinp1I cleavage, fluorescence; AID 588458; in the data active = inhibition above about 50%
NS3 helicase inh: inhibitors of Hepatitis C virus NS3 helicase. NS3 helicase DNA unwinding, Cy5 molecular beacon fluorescence. inhibition, % at 10.9 µM. hit rate 0.56% among 290,000;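 active = inhibition above the mean of all tested compounds plus 3 SD, set per campaign, cut at about 35% in these data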
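System: NS3 helicase fragment of HCV / Schedule: 1 h at 25 °C / Control set: DMSO alone as 0% and 110 µM thioflavine S as 100% / Reagent: Cy5/quencher beacon DNA duplex and ATP to start / Technique: Cy5 fluorescence / Replication: singlicate / Evaluation: % inhibition of end-to-start signal ratio versus controls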
MBD2 DNA inh: MBD2-methylated oligo binding inhibition. TR-FRET, MBD2 binding to methylated oligonucleotide. inhibition, % at 4.4 µM. hit rate 0.31% among 370,000. AID 686964; in the data active = inhibition above about 13%
Target sequence (Q9UBB5 whole entry, looked up): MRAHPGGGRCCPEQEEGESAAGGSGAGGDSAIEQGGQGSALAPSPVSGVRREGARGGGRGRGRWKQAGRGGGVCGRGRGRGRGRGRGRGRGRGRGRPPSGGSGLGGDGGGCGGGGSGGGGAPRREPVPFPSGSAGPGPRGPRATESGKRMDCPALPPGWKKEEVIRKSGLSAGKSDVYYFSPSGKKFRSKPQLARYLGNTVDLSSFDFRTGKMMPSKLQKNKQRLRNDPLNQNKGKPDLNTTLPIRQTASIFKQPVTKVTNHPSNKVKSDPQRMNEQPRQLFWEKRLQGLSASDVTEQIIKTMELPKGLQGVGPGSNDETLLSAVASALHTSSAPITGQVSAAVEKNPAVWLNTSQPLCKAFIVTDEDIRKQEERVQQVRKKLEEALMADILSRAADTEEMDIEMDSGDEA
NS3 hel confirm: confirmation of Hepatitis C virus NS3 helicase inhibitors. shares compounds with NS3 helicase inh. NS3 helicase DNA unwinding, Cy5 molecular beacon fluorescence. inhibition, % at 10.9 µM. hit rate 31% among 1,600;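 active = inhibition above the mean of all tested compounds plus 3 SD, cutoff set per campaign, cut at about 36% in these data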
DNA FID counter: intercalator displacement, NS3 helicase counter-screen; hit rate 4% among 1,600; DNA fluorescent intercalator displacement, fluorescence; shares compounds with NS3 helicase inh; inhibition, % at 7.9 µM; AID 1945;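 note: higher means more displacement of ethidium bromide from the DNA hairpin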
FID counter DR: displaces fluorescent intercalator from DNA, HCV helicase counter-screen. shares compounds with NS3 helicase inh. fluorescent intercalator displacement from DNA, fluorescence. IC50, µM. 120 tested, under 10 active. AID 2172; call rule not given here
DNMT1 inh conf: DNMT1 inhibition confirmation, single concentration. shares compounds with DNMT1 inh. DNMT1 molecular beacon HinP1I cleavage, fluorescence. inhibition, % at 10 µM. hit rate 8% among 2,300. AID 602385;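 active = average inhibition of at least 30% in the single-concentration confirmation test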
Beacon interf: beacon fluorescence artifact counter-screen. shares compounds with DNMT1 inh. activation (fluorescence interference), % at 10 µM. AID 602387. hit rate 1% among 2,300. DNMT1 molecular beacon spectral interference counterscreen, fluorescence 485/520;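 active = activation of at least 30% at 10 µM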;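 note: DNMT1 catalytic domain with a HinP1I cleavage step and a FAM/dabcyl DNA beacon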
Of the large screens only hits and unclear results are named; the others gave an inactive call (follow-up assays come after a bar, where shown). This is a sample that favours compounds with a hit; in the whole collection about 2.5% have one here. Cut-off read from the data, not from the text of the source, unless noted: active = inhibition above about 37%; inactive = the rest.

COc1ccc(/C=C(\C#N)C(=O)NCCc2ccccc2)cc1OCc1ccccc1	none
CCOC(=O)c1ccc2c(c1)C1C=CCC1C(C(=O)O)N2 (stereo not drawn)	NS3 helicase inh 39 (no result: UHRF1 binding, DSG3 Ab inh, SUMO1 PPI mod, DNMT1 inh, MBD2 DNA inh) | NS3 hel confirm 91 | DNA FID counter inactive
N#CC1=C(N)Oc2ccc3ccc(O)cc3c2C1c1ccsc1 (stereo not drawn)	NS3 helicase inh 53 | NS3 hel confirm inactive | DNA FID counter inactive
O=C(OCn1nnc2ccccc2c1=O)c1ccc2ncsc2c1	none (no result: DSG3 Ab inh)
Cc1ccc(-c2cc(-c3ccco3)c(C#N)c(=O)[nH]2)cc1	DNMT1 inh 58, NS3 helicase inh 42 (no result: DSG3 Ab inh) | NS3 hel confirm inactive | DNA FID counter inactive | DNMT1 inh conf inactive | Beacon interf inactive
COc1ccc(/C=C2/C(=O)N(c3ccccc3)N=C2C)cc1	none (no result: UHRF1 binding, NS3 helicase inh, MBD2 DNA inh)
COc1ccc(-n2c(-c3cccc(OC)c3)nc(=S)c3c2CCCC3)cc1	none
Cc1nc2c(C(=O)NCc3ccccc3Cl)c[nH]n2c(=O)c1Cl	NS3 helicase inh 56 | NS3 hel confirm 46 | DNA FID counter inactive
Cc1ccc(S(=O)(=O)N2CCOCC2)cc1C(=O)Nc1ccncc1	none (no result: DSG3 Ab inh, NS3 helicase inh)
O=C1NC(c2ccccc2)=C(c2nc3ccccc3s2)C(c2ccccc2)N1 (stereo not drawn)	NS3 helicase inh 39 | NS3 hel confirm inactive | DNA FID counter inactive
O=C1C(=O)N(Cc2ccco2)C(c2cccc(Cl)c2)/C1=C(\O)c1ccc2c(c1)OCCO2 (stereo not drawn)	NS3 helicase inh 47 (no result: DSG3 Ab inh) | NS3 hel confirm 83 | DNA FID counter inactive | FID counter DR inactive
CCCOc1ccc(C2C(C(=O)c3ccc(C)o3)=C(O)C(=O)N2Cc2ccco2)cc1 (stereo not drawn)	NS3 helicase inh 71 | NS3 hel confirm 98 | DNA FID counter inactive
Cc1ccc(N2C(=O)C(Cc3ccc(O)cc3)NC2=S)cc1C (stereo not drawn)	none
O=C(N/N=C/c1cc(Br)c(Br)o1)c1ccc2c(c1)OCCO2	DNMT1 inh 72, NS3 helicase inh 37 | NS3 hel confirm inactive | DNA FID counter inactive | DNMT1 inh conf inactive | Beacon interf inactive
CCC/C(=C1/c2ccccc2C(=O)N1c1ccccc1)c1ccc2c(c1)OCO2	none (no result: NS3 helicase inh)
c1ccc2cc(Cn3ccnc3)ccc2c1	none
O=C(OCc1cnc(Cl)s1)c1cccc(Cl)c1Cl	none
Cc1cc(C)c2c(c1)NC(C(=O)O)C1CC=CC21 (stereo not drawn)	UHRF1 binding 39, SUMO1 PPI mod 42, DNMT1 inh 76, NS3 helicase inh 44, MBD2 DNA inh 16 | NS3 hel confirm 98 | DNA FID counter inactive | FID counter DR inactive
CCCCNC(=O)CN1C(=O)NC2(CCOc3ccccc32)C1=O (stereo not drawn)	none
O=C1C(=O)N(Cc2ccco2)C(c2cccs2)/C1=C(\O)c1cccc([N+](=O)[O-])c1 (stereo not drawn)	NS3 helicase inh 43 | NS3 hel confirm inactive | DNA FID counter inactive
O=C(N/C(=C\c1ccccc1)C(=O)N1CCOCC1)c1ccccc1Cl	NS3 helicase inh 36 | NS3 hel confirm inactive | DNA FID counter inactive
O=C(C1=NN(c2ccccc2)C2C(=O)N(c3cccc(Cl)c3)C(=O)C12)c1ccccc1 (stereo not drawn)	none
Cc1ccc([N+](=O)[O-])cc1NC(=O)Cc1ccc(F)cc1	none
C=CCN1C(=O)C(CC(=O)Nc2ccc(C)cc2)SC1=Nc1c(C)n(C)n(-c2ccccc2)c1=O (stereo not drawn)	none
CC1=NN(c2ccccc2)C(=O)C1C=Nc1ccccc1O (stereo not drawn)	none (no result: UHRF1 binding, MBD2 DNA inh)
Cc1cc(=O)n2c(c1C#N)SC1CCCCC12O (stereo not drawn)	NS3 helicase inh 55 | NS3 hel confirm inactive | DNA FID counter inactive
CNc1ccc(Br)cc(C(=O)/C=C/c2ccc3c(c2)OCO3)c1=O	DNMT1 inh 65, NS3 helicase inh 54 | NS3 hel confirm 45 | DNA FID counter inactive | DNMT1 inh conf inactive | Beacon interf inactive
CCc1sc(C(=O)NCc2ccco2)cc1C	none
Cc1ccc(SC(C)C(=O)NC2CC2)cc1 (stereo not drawn)	none
COc1ccc(NC(=O)CSCC(=O)N(C)CC(=O)Nc2c(C)cccc2C)cc1	none (no result: NS3 helicase inh)
Cn1cnnc1SCC(=O)Nc1ccc2nc(SCc3cccc4ccccc34)sc2c1	none
O=C(Nc1nc(-c2ccccn2)cs1)c1ccco1	none
Cc1ccc(-n2cccc2/C=C2\C(=N)N3N=C(c4ccco4)SC3=NC2=O)cc1	SUMO1 PPI mod 104, DNMT1 inh 87, NS3 helicase inh 42 | NS3 hel confirm 85 | DNA FID counter inactive | FID counter DR inactive | DNMT1 inh conf inactive | Beacon interf inactive
Cc1cccc(N2CCN(C(=O)c3cc4c(=O)n(C)c5ccccc5c4n3C)CC2)c1C	none
O=C(C1=C(O)C(=O)N(c2ncccn2)C1c1ccc(Cl)cc1)c1ccco1 (stereo not drawn)	NS3 helicase inh 43 | NS3 hel confirm inactive | DNA FID counter inactive
CCNC(=O)Nc1ccc2c(c1)c(=O)n(C)n2Cc1ccc(Cl)cc1	none (no result: DSG3 Ab inh, NS3 helicase inh)
O=C(O)c1cccc(-c2ccc(/C=N/n3cnnc3)o2)c1	none
COc1ccc2ccccc2c1C(=O)/C=C\c1ccoc1	NS3 helicase inh 55 | NS3 hel confirm inactive | DNA FID counter inactive
CCCCn1c(NS(=O)(=O)c2ccc(C)cc2)c(S(=O)(=O)c2ccccc2)c2nc3ccccc3nc21	SUMO1 PPI mod 50, DNMT1 inh 55, NS3 helicase inh 38 | NS3 hel confirm 72 | DNA FID counter inactive | FID counter DR inactive | DNMT1 inh conf inactive | Beacon interf inactive
CCCOc1ccc(C2C(C(=O)c3ccc(C)o3)=C(O)C(=O)N2Cc2ccco2)cc1OCC (stereo not drawn)	NS3 helicase inh 37 | NS3 hel confirm 55 | DNA FID counter inactive | FID counter DR inactive
Cc1ccc(C(=O)NCCCNCCCNC(=O)c2ccc(C)nc2)cn1	none
